AHR act: activators of human aryl hydrocarbon receptor; AID 2796; activation, % at 5 µM; 2.5% of 320,000 active; P35869; AHR-responsive luciferase reporter cells, luminescence; in the data active means activation above about 47%
Target sequence (P35869 whole entry, looked up): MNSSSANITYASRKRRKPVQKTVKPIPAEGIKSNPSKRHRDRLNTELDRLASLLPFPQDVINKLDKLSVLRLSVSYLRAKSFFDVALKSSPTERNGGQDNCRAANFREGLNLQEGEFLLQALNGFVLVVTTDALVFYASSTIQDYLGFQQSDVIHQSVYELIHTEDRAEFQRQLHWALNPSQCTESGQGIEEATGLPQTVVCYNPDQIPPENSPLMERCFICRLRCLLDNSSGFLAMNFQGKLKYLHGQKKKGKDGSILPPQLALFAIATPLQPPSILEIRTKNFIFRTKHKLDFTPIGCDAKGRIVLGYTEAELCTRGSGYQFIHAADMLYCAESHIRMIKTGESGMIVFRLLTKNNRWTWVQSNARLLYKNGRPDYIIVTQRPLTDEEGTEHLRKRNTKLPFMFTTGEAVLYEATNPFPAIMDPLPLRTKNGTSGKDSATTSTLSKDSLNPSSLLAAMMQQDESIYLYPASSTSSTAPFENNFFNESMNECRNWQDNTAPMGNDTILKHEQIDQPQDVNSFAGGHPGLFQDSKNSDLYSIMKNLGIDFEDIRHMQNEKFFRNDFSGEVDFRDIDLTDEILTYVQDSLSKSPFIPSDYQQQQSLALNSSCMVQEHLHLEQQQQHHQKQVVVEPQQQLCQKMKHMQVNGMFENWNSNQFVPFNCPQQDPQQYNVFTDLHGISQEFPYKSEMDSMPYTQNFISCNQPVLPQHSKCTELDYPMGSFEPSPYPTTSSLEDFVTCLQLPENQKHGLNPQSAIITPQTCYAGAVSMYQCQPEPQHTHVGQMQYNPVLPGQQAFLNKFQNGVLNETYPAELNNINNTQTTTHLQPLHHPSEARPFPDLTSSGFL
HDAC3 inhib: inhibitors of human histone deacetylase 3. inhibition, % at 8.3 µM. 0.15% of 320,000 active. recombinant HDAC3, fluorogenic peptide/trypsin coupled, fluorescence. O15379; in the data active means inhibition above about 26%, passing the limit was not always enough
PfM18AAP inh: blocks P. falciparum M18 aspartyl aminopeptidase; recombinant PfM18AAP, H-Glu-NHMec fluorogenic cleavage; inhibition, % at 7.35 µM; 1.2% of 290,000 active;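 active means inhibition above the campaign mean inhibition over all tested compounds plus 3 SD, cut at about 28% in these data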
SENP1 inh: blocks the human SENP1 SUMO protease catalytic domain. Q9P0U3. recombinant SENP1 catalytic domain, CyPet-SUMO1-YPet FRET cleavage. inhibition, % at 10 µM. 0.21% of 360,000 active;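 active means inhibition at least 30% at 10 µM, raw YFP signal under a set limit, fluorescence ratio 0.5 to 1.5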
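Material – human SENP1 catalytic domain · Input – SENP1 enzyme, 20 pM final · Compound dosing – single concentration of 10 µM compound, 0.5% DMSO final · Timing – enzyme reaction for 50 min at room temperature, dark · Measured by – FRET fluorescence in CFP and YFP emission channels · Control set – no-enzyme wells low, DMSO-plus-enzyme wells high control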
CTSL1 counter: counter-screen for PFM18AAP inhibitors: inhibitors of F. hepatica cathepsin L1. recombinant F. hepatica cathepsin L1, Z-Leu-Arg-MCA fluorescence. inhibition, % at 5.96 µM. 0.49% of 300,000 active. AID 1906;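 active means inhibition above the mean of all tested compounds plus 3 SD, set per screening campaign, cut at about 17% in these data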
GAA850 FXN act: increases GAA850 frataxin promoter reporter activity; HEK293 lucGAA850 FXN promoter luciferase reporter, 24 h; percent of 10 µM SAHA response; activation, % at 6 µM; 0.56% of 360,000 active; AID 540364;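 active means activation above the average of all compounds screened plus 3 SD, cutoff fixed separately per campaign, cut at about 7.5% in these data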
Large screens that a line does not name were inactive. An excerpt weighted towards active compounds, which were near 4.2% of everything screened.

CC1=Nc2ccccc2/C1=C\c1sc(Nc2ccc(C)cc2)nc1O	AHR act 79.1
O=C(Nc1cccc(-c2cn3c(n2)SCC3)c1)c1ccc2c(c1)OCO2	AHR act 50.2
Cc1[nH][nH]c(=O)c1C(c1ccc(O)c([N+](=O)[O-])c1)c1c(C)[nH][nH]c1=O	PfM18AAP inh 31
Cc1c(NC(=O)c2cc(-c3ccccc3)on2)c(=O)n(-c2ccccc2)n1C	none
COc1ccccc1N(C)S(=O)(=O)c1ccc(C(=O)N2CCCC(C(F)(F)F)C2)cc1 (stereo unspecified)	none (no result: HDAC3 inhib, PfM18AAP inh)
CC(C)c1nnc(NC(=O)c2cccs2)s1	AHR act 53
COc1cc(/C=C(\C#N)C(=O)NCC2CCCO2)ccc1OCC(=O)O (stereo unspecified)	none
Cc1nn(C(=O)c2cc3sccc3[nH]2)c(C)c1C	AHR act 70.8
Cc1ccccc1-c1ccc(/C=C2/SC(N3CCOCC3)=NC2=O)o1	none
Cc1nc2nc(SCc3nc4ccccc4[nH]3)[nH]c2cc1Br	none
COc1ccccc1C(=O)O/N=C(\N)c1ccccn1	none
CCOc1ccc(Nc2nc3ccccc3n2C)cc1	none (no result: PfM18AAP inh)
c1cnc2nc(-c3ccc4c(c3)OCO4)cn2c1	AHR act 64.4
Cc1cc(N2CCCC2)ccc1NC(=O)CN1C(=O)NC2(CCCCC2)C1=O	none (no result: PfM18AAP inh)
COc1ccc(-c2csc(NC(=O)/C(N=Nc3ccccc3)=C(\C)O)n2)cc1	AHR act 48 (no result: SENP1 inh, GAA850 FXN act)
CC(=O)Oc1ccc(C23CC4CC(CC(C4)C2)C3)cc1C(=O)O	none (no result: SENP1 inh, GAA850 FXN act)
Cc1cc(C)c(O)c(-c2cc(C(=O)Nc3cccnc3)[nH]n2)c1	none
COc1cccc(C(=O)N2CCSC2=S)c1	HDAC3 inhib 36.8
CSc1nc(C)[nH]c(=O)c1C#N	none
COc1cc2cnc(-c3ccsc3)cc2cc1OC	AHR act 49 (no result: PfM18AAP inh, CTSL1 counter)
COc1ccc(Br)cc1C1Nc2ccccc2C(=O)N1NC(=O)c1ccncc1 (stereo unspecified)	none
C=CCn1c(=O)[nH]c2nc3cc(N=CN(C)C)c(C)cc3nc2c1=O	AHR act 67.6
CNC(=O)/C(C#N)=C/c1c(N2CCN(c3ccccc3)CC2)nc2c(C)cccn2c1=O	AHR act 49
Cc1ccc(NC(=O)Cc2c(O)c3ccccc3[nH]c2=O)c(C)c1	none
NC(=O)c1c(NC(=O)c2cnccn2)sc2c1CCCC2	none
CCc1ccc2nc(/N=C(\N)NC(=O)c3ccccc3)nc(C)c2c1	none
CS(=O)(=O)c1ccc2nc(NC(=O)CCC(=O)c3cccs3)sc2c1	AHR act 52.5
O=C1C=CC(=NN=C(c2ccccc2)c2ccccc2)C=C1	none (no result: AHR act, HDAC3 inhib, PfM18AAP inh, CTSL1 counter, GAA850 FXN act)
Cc1ccc(NC(=O)CSc2nc(=O)n(CCCN3CCOCC3)c3c2CCCC3)c(C)c1	none (no result: PfM18AAP inh)
Cc1ccc(CN(Cc2cc3cc4c(cc3[nH]c2=O)OCCO4)Cc2nnnn2Cc2ccco2)cc1	PfM18AAP inh 30.1
O=C(NC(=S)Nc1nc2c(ccc3ccccc32)s1)c1cccs1	AHR act 67
Cc1ccc(-c2c(C#N)c(N)n3c(nc4ccccc43)c2C#N)cc1	AHR act 48.8
COc1cc(N/C(N)=N/c2nc(C)cc(C)n2)cc(OC)c1	AHR act 65
CCNc1nc(=S)nc(NCc2ccccc2)[nH]1	none (no result: SENP1 inh, GAA850 FXN act)
O=C(Nc1cccc(-c2cn3cccnc3n2)c1)c1ccc2c(c1)OCO2	AHR act 48.7
Cc1ccc(C2=NCCn3c2c2ccccc2[n+]3[O-])cc1	none (no result: PfM18AAP inh)
Nn1c(SCC(=O)NCCC2=CCCCC2)nnc1C(F)(F)F	AHR act 50
O=C(COc1coc(CN2CCc3ccccc32)cc1=O)N1CCCCC1	CTSL1 counter 21 (no result: PfM18AAP inh)
CCc1nonc1NC(=O)c1oc2ccc(F)cc2c1C	AHR act 61.1 (no result: HDAC3 inhib)
CC(=O)Nc1c(-c2ccc3ccccc3c2)nc2ccccn12	AHR act 51
N/C(=N\OC(=O)c1ccccc1Cl)c1ccccn1	AHR act 52
Cc1nn(-c2nc3ccccc3s2)c(N)c1-c1ccccc1	none
Cc1nc2ccccc2c(=O)n1/N=C/c1ccncc1	CTSL1 counter 18.4
Cc1c(Cl)cccc1Nc1nc(NCCO)c2ccccc2n1	AHR act 57
O=C(OC(c1ccccc1)c1nccc2ccccc12)c1cc([N+](=O)[O-])cc([N+](=O)[O-])c1 (stereo unspecified)	none
CS(=O)(=O)Nc1ccc(-c2n[nH]c(=S)n2-c2ccccc2)cc1	PfM18AAP inh 30.9
CC1CC(=O)c2c(cc3c(-c4c(O)cc(O)c5c(O)c6c(cc45)OC(C)CC6=O)c(O)cc(O)c3c2O)O1 (stereo unspecified)	SENP1 inh 69.7
CSc1ccccc1NC(=O)CN(c1ccccc1Br)S(C)(=O)=O	none
OCCNc1nc(Nc2ccccc2)nc2ccccc12	AHR act 51
Cc1csc(NC(=O)c2cc3c(s2)-c2ccccc2OC3)n1	AHR act 68
O=C(NC(=O)N1CCCCCC1)c1ccc(Cl)cc1	none
COc1cc(Cl)ccc1OC1(C)CCN(Cc2c(F)cccc2F)C1 (stereo unspecified)	none (no result: AHR act, HDAC3 inhib, PfM18AAP inh, CTSL1 counter)
CC(C)C1N=C(c2ccc3c(c2)OCO3)CC(c2ccccc2O)N1 (stereo unspecified)	AHR act 59.0
CC(=O)C(C(C)=O)C1(O)C(=O)c2ccccc2C1=O	CTSL1 counter 57.7
COc1ccccc1NC(=O)N1CCCC(CNC(=O)c2ccccc2Cl)C1 (stereo unspecified)	none
O=[N+]([O-])c1ccc(Nc2ccccc2)c2nonc12	none
Cc1cc(C)cc(OCC(=O)OCc2cc([N+](=O)[O-])cc3c2OCOC3)c1	none (no result: PfM18AAP inh, CTSL1 counter)
COc1ccc(OC)c(NC(=O)c2cccnc2)c1	none
Cn1cc(-c2csc(C(C)(O)c3cccnc3)n2)cn1 (stereo unspecified)	none (no result: AHR act, HDAC3 inhib, PfM18AAP inh, CTSL1 counter)
COc1cccc(-c2nnc(NC(=O)c3cccs3)s2)c1	AHR act 64, HDAC3 inhib inconclusive
Fc1ccc2cc(-c3cccnc3)ncc2c1	none (no result: PfM18AAP inh, CTSL1 counter)
COc1ccc(-c2c(-c3ccc(OC)nc3)c3ccccc3n2C)cc1	AHR act 63.3 (no result: PfM18AAP inh, CTSL1 counter)
CCOC(=O)c1c(C)n(OCc2ccccc2)c2ccc3nonc3c12	none
O=C1Nc2ccc(Br)cc2C1(O)c1ccccc1 (stereo unspecified)	none
